The nature of data set [1]: Macroscopic pKa value at 27 C, ionic strength 0.1 M. In kind it is physicochemical.
Data set [2] can be described thus: Macroscopic pKa value at 25 C, ionic strength 1 M. In kind it is physicochemical. The essentials: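 13C and 1H NMR titration in D2O, following chemical shifts against pD at 25 °C, ionic strength 1 M, with a 22 mM solution for the shift data. Carbons of the polyamine chain were assigned from shift data and total ionization shifts. Proton shifts were too small for quantitative analysis, so 1H titration curves were used only qualitatively.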

Data set [3] is described as follows: Macroscopic pKa value at 25 C, ionic strength 0.1 M. In kind it is physicochemical.
Data set [4] is described as follows: physchem.

This passage reports pKa results from ChEMBL document CHEMBL1129664, “Neuroactive polyamine wasp toxins: nuclear magnetic resonance spectroscopic analysis of the protolytic properties of philanthotoxin-343” (J Med Chem, 1996).

`NCCCCNCCCNCCCN`: the pKa was determined as 7.59 in data set [1] (read-out: pK1), 9.24 in data set [1] (read-out: pK2), 10.5 in data set [1] (read-out: pK3) and 11.1 in data set [1] (read-out: pK4).
As for `CCCC(=O)NC(Cc1ccc(O)cc1)C(=O)NCCCNCCCCNCCCN` (stereo unspecified), the pKa in data set [2] (read-out: pK1) turned out to be 8.5; in data set [2] (read-out: pK2), 9.5; in data set [2] (read-out: pK3) it was 10.4; in data set [2] (read-out: pK4), 11.4.
Consider `NCCCCNCCCN` [SPERMIDINE], for which the pKa worked out at 8.93 in data set [2] (read-out: pK1); 10.3 in data set [2] (read-out: pK2); 10.9 in data set [2] (read-out: pK3); 8.15 in data set [3] (read-out: pK1); 9.74 in data set [3] (read-out: pK2); 10.2 in data set [3] (read-out: pK3).
For `NCCCNCCCCNCCCN` [SPERMINE], the pKa in data set [2] (read-out: pK1) is 8.69; in data set [2] (read-out: pK2), 9.31; in data set [2] (read-out: pK3), 10.7; in data set [2] (read-out: pK4), 10.8; in data set [3] (read-out: pK1) it was 7.91; in data set [3] (read-out: pK2), 8.68. For the same molecule, the figures for the pKa in data set [3] (read-out: pK3) and in data set [4] were 10.2 and 10.6, respectively.
On to `NCCCNCCCNCCCN` [THERMINE], for which the pKa in data set [1] (read-out: pK1) came to 7.36; in data set [1] (read-out: pK2), 8.81; in data set [1] (read-out: pK3), 10.1; in data set [1] (read-out: pK4), 10.8.
